Assay results from PMC8453750 (Clinical Pharmacology in Drug Development, 2021).

Columns and labels:
CYP2C9 = settings: recombinant human CYPs; cited from earlier work
[1] = cited from earlier work
[2] = Part 1 safety: treatment-emergent adverse events, labs, vital signs, ECG; assay type: in vivo, human
Method in brief: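 Part 1 had 12 healthy adults. They received a single fasted oral 20 mg dose of the test compound, then itraconazole oral solution 200 mg once daily for 14 days, with the test compound coadministered. TEAEs were recorded through 30 days after the last test-compound dose, coded with MedDRA v22.0 and graded by NCI CTCAE v5. Vital signs, hematology/chemistry/urinalysis and 12-lead ECG were also assessed. All were summarised descriptively.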

[3] = Part 1: mobocertinib-itraconazole DDI study, plasma PK; assay type: in vivo, human; settings: for AUC(0-inf) / Cmax / half-life: human, plasma, oral; for AUC(0-inf): AUC0-∞; for half-life: t½; for AUC0-∞, Geometric LS Mean Ratio (90%CI) (Test/Reference) / Cmax, Geometric LS Mean Ratio (90%CI) (Test/Reference): mobocertinib 20 mg + itraconazole vs mobocertinib alone
Method in brief: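 Nonsmoking adults aged 18–55 (n = 12) took a single oral capsule dose of 20 mg fasted, with a meal at least 4 h postdose. This was repeated with itraconazole solution 200 mg once daily on an empty stomach over 14 days, after a 4-day lead-in. Plasma was sampled predose to 168 h, adding 192 and 240 h with itraconazole. Parent and two metabolites were measured by LC-MS/MS (LLOQ 0.100 ng/mL). Analysis was noncompartmental, with ln-transformed geometric LSM ratios and 90% CI.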

CYP2B6 = settings: recombinant human CYPs; cited from earlier work
[4] = Part 2: mobocertinib-rifampin DDI study, plasma PK; assay type: in vivo, human
[5] = preclinical data; ref data on file; Millennium Pharmaceuticals, Inc.; cited from earlier work
CYP2D6 = settings: recombinant human CYPs; cited from earlier work
CYP3A4/5 = settings: recombinant human CYPs; cited from earlier work
CYP2C19 = settings: recombinant human CYPs; cited from earlier work
CYP2C8 = settings: recombinant human CYPs; cited from earlier work
[6] = Part 2 safety: treatment-emergent adverse events, labs, vital signs, ECG; assay type: in vivo, human
Method in brief: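 Part 2 had 12 healthy adults. They received a single fasted oral 160 mg dose of the test compound, then rifampin 600 mg once daily, with a 7-day lead-in before coadministration and 6 days of continued dosing afterwards. TEAEs were recorded through 30 days after the last test-compound dose, coded with MedDRA v22.0 and graded by NCI CTCAE v5. Vital signs, hematology/chemistry/urinalysis and 12-lead ECG were also assessed. All were summarised descriptively.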

[7] = cited from earlier work; remark: listed apart in the source
CYP1A2 = settings: recombinant human CYPs; cited from earlier work
[8] = Mobocertinib 20 mg + Itraconazole, part 1
[9] = Mobocertinib 20 mg Alone, part 1
[10] = 20 mg, Arithmetic Means (SD), mobocertinib 20 mg alone (reference), footnote a: mean (%CV)
[11] = 20 mg, Geometric Means (%CV), mobocertinib 20 mg alone (reference)
[12] = Arithmetic Means (SD), mobocertinib 20 mg + itraconazole 200 mg once daily (test), footnote a: mean (%CV)
[13] = Geometric Means (%CV), mobocertinib 20 mg + itraconazole 200 mg once daily (test)
[14] = itraconazole and mobocertinib 20 mg vs mobocertinib alone
[15] = itraconazole plus mobocertinib 20 mg vs mobocertinib alone
[16] = mobocertinib 160 mg + rifampin vs mobocertinib alone
[17] = rifampin plus mobocertinib 160 mg
[18] = Mobocertinib 160 mg + Rifampin, part 2
[19] = Mobocertinib 160 mg Alone, part 2

C=CC(=O)Nc1cc(Nc2ncc(C(=O)OC(C)C)c(-c3cn(C)c4ccccc34)n2)c(OC)cc1N(C)CCN(C)C [Mobocertinib]
Percent contribution of enzyme to metabolism (CYP2C9): < 2%
Effect of a low-fat meal on absorption [1]: no apparent effect
Excreted unchanged in urine ([1]; renal elimination): < 1.2%
Mean half-life ([1]; single oral doses, healthy volunteers): 20 h
TEAE: Back pain [2, 8]: 1 (8) n (%)
TEAE: Chest discomfort [2, 8]: 0 n (%)
TEAE: Diarrhea [2, 8]: 2 (17) n (%)
TEAE: Dry skin [2, 8]: 0 n (%)
TEAE: Dry throat [2, 8]: 0 n (%)
TEAE: Headache [2, 8]: 1 (8) n (%)
TEAE: Nausea [2, 8]: 0 n (%)
TEAE: Oropharyngeal pain [2, 8]: 0 n (%)
TEAE: Pruritus [2, 8]: 0 n (%)
TEAE: Pruritus generalized [2, 8]: 0 n (%)
TEAE: Rash [2, 8]: 0 n (%)
Volunteers with TEAEs [2, 8]: 4 (33) n (%)
Volunteers without TEAEs [2, 8]: 8 (67) n (%)
TEAE: Back pain [2, 9]: 0 n (%)
TEAE: Chest discomfort [2, 9]: 0 n (%)
TEAE: Diarrhea [2, 9]: 0 n (%)
TEAE: Dry skin [2, 9]: 1 (8) n (%)
TEAE: Dry throat [2, 9]: 0 n (%)
TEAE: Headache [2, 9]: 0 n (%)
TEAE: Nausea [2, 9]: 0 n (%)
TEAE: Oropharyngeal pain [2, 9]: 0 n (%)
TEAE: Pruritus [2, 9]: 0 n (%)
TEAE: Pruritus generalized [2, 9]: 0 n (%)
TEAE: Rash [2, 9]: 0 n (%)
Volunteers with TEAEs [2, 9]: 1 (8) n (%)
Volunteers without TEAEs [2, 9]: 11 (92) n (%)
TEAE: Back pain ([2]; Part 1 Overall): 1 (8) n (%)
TEAE: Chest discomfort ([2]; Part 1 Overall): 0 n (%)
TEAE: Diarrhea ([2]; Part 1 Overall): 2 (17) n (%)
TEAE: Dry skin ([2]; Part 1 Overall): 1 (8) n (%)
TEAE: Dry throat ([2]; Part 1 Overall): 0 n (%)
TEAE: Headache ([2]; Part 1 Overall): 1 (8) n (%)
TEAE: Nausea ([2]; Part 1 Overall): 0 n (%)
TEAE: Oropharyngeal pain ([2]; Part 1 Overall): 0 n (%)
TEAE: Pruritus ([2]; Part 1 Overall): 0 n (%)
TEAE: Pruritus generalized ([2]; Part 1 Overall): 0 n (%)
TEAE: Rash ([2]; Part 1 Overall): 0 n (%)
Volunteers with TEAEs ([2]; Part 1 Overall): 5 (42) n (%)
Volunteers without TEAEs ([2]; Part 1 Overall): 7 (58) n (%)
Changes in laboratory parameters, vital signs, or ECGs ([2]; part 1): no apparent or consistent treatment‐related changes
Deaths, serious TEAEs, discontinuations ([2]; part 1): No deaths, serious TEAEs, or discontinuations
Tolerability ([2]; single oral dose 20 mg with itraconazole, healthy volunteers): generally well tolerated
AUC(0-inf) [3, 10]: 113 ng·h/mL
AUC(0-inf) [3, 11]: 106 ng·h/mL
Cmax [3, 10]: 5.78 ng/mL
Cmax [3, 11]: 5.52 ng/mL
half-life [3, 10]: 1290 min
half-life [3, 11]: 1270 min
AUC(0-inf) [3, 12]: 907 ng·h/mL
AUC(0-inf) [3, 13]: 892 ng·h/mL
Cmax [3, 12]: 21.5 ng/mL
Cmax [3, 13]: 21.1 ng/mL
half-life [3, 12]: 3280 min
half-life [3, 13]: 3230 min
Increase in plasma AUC0-∞ [3, 14]: 743%
Increase in plasma Cmax [3, 14]: ≈ 283%
Increase in geometric mean t½ [3, 15]: 154%
Median tmax reached later [3, 15]: 2 h
AUC0-∞, Geometric LS Mean Ratio (90%CI) (Test/Reference) [3]: 8.43 (7.02‐10.12)
Cmax, Geometric LS Mean Ratio (90%CI) (Test/Reference) [3]: 3.83 (3.25‐4.50)
AUC0-∞, Geometric LS Mean Ratio (90%CI) (Test/Reference) ([3]; listed as mobocertinib): 8.43
Cmax, Geometric LS Mean Ratio (90%CI) (Test/Reference) ([3]; listed as mobocertinib): 3.83
Percent contribution of enzyme to metabolism (CYP2B6): < 2%
AUC0-∞, Geometric LS Mean Ratio (90%CI) (Test/Reference) [4, 16]: 0.04 (0.03‐0.05)
Cmax, Geometric LS Mean Ratio (90%CI) (Test/Reference) [4, 16]: 0.05 (0.04‐0.07)
AUC0-∞, Geometric LS Mean Ratio (90%CI) (Test/Reference) ([4]; mobocertinib 160 mg + rifampin vs mobocertinib alone, listed as mobocertinib): 0.04
Plasma AUC0-∞ as % of value following mobocertinib alone [4, 17]: ~4%
Plasma Cmax as % of value following mobocertinib alone [4, 17]: approximately 5%
Reduction in geometric mean t½ ([4]; rifampin plus mobocertinib 160 mg vs mobocertinib alone): 29%
Mutagenicity / genotoxicity [5]: neither mutagenic nor genotoxic
Percent contribution of enzyme to metabolism (CYP2D6): < 2%
Percent contribution of enzyme to metabolism (CYP3A4/5): > 90%
Percent contribution of enzyme to metabolism (CYP2C19): < 2%
Percent contribution of enzyme to metabolism (CYP2C8): < 2%
TEAE: Back pain [6, 18]: 1 (8) n (%)
TEAE: Chest discomfort [6, 18]: 2 (17) n (%)
TEAE: Diarrhea [6, 18]: 3 (25) n (%)
TEAE: Dry skin [6, 18]: 0 n (%)
TEAE: Dry throat [6, 18]: 0 n (%)
TEAE: Headache [6, 18]: 2 (17) n (%)
TEAE: Nausea [6, 18]: 2 (17) n (%)
TEAE: Oropharyngeal pain [6, 18]: 2 (17) n (%)
TEAE: Pruritus [6, 18]: 2 (17) n (%)
TEAE: Pruritus generalized [6, 18]: 0 n (%)
TEAE: Rash [6, 18]: 2 (17) n (%)
Volunteers with TEAEs [6, 18]: 10 (83) n (%)
Volunteers without TEAEs [6, 18]: 2 (17) n (%)
TEAE: Back pain [6, 19]: 1 (8) n (%)
TEAE: Chest discomfort [6, 19]: 0 n (%)
TEAE: Diarrhea [6, 19]: 2 (17) n (%)
TEAE: Dry skin [6, 19]: 3 (25) n (%)
TEAE: Dry throat [6, 19]: 2 (17) n (%)
TEAE: Headache [6, 19]: 1 (8) n (%)
TEAE: Nausea [6, 19]: 1 (8) n (%)
TEAE: Oropharyngeal pain [6, 19]: 0 n (%)
TEAE: Pruritus [6, 19]: 0 n (%)
TEAE: Pruritus generalized [6, 19]: 2 (17) n (%)
TEAE: Rash [6, 19]: 0 n (%)
Volunteers with TEAEs [6, 19]: 9 (75) n (%)
Volunteers without TEAEs [6, 19]: 3 (25) n (%)
TEAE: Back pain ([6]; Part 2 Overall): 2 (17) n (%)
TEAE: Chest discomfort ([6]; Part 2 Overall): 2 (17) n (%)
TEAE: Diarrhea ([6]; Part 2 Overall): 4 (33) n (%)
TEAE: Dry skin ([6]; Part 2 Overall): 3 (25) n (%)
TEAE: Dry throat ([6]; Part 2 Overall): 2 (17) n (%)
TEAE: Headache ([6]; Part 2 Overall): 3 (25) n (%)
TEAE: Nausea ([6]; Part 2 Overall): 3 (25) n (%)
TEAE: Oropharyngeal pain ([6]; Part 2 Overall): 2 (17) n (%)
TEAE: Pruritus ([6]; Part 2 Overall): 2 (17) n (%)
TEAE: Pruritus generalized ([6]; Part 2 Overall): 2 (17) n (%)
TEAE: Rash ([6]; Part 2 Overall): 2 (17) n (%)
Volunteers with TEAEs ([6]; Part 2 Overall): 11 (92) n (%)
Volunteers without TEAEs ([6]; Part 2 Overall): 1 (8) n (%)
Changes in laboratory parameters, vital signs, or ECGs ([6]; part 2): no apparent or consistent treatment‐related changes
Deaths, serious TEAEs, discontinuations ([6]; part 2): No deaths, serious TEAEs, or discontinuations
Tolerability ([6]; single oral dose 160 mg with rifampin, healthy volunteers): generally well tolerated
Accumulation of systemic exposure after repeat dosing ([7]; 20 to 120 mg once daily, patients with NSCLC): moderate accumulation
Recommended phase 2 dose ([7]; dose escalation, patients with NSCLC): 160 mg once daily
Dose proportionality of Cmax and AUC0-24 ([7]; dose range 5 to 180 mg once daily): increased in a dose‐proportional manner
Median tmax ([7]; once-daily administration, patients with NSCLC): 4 hours postdose
Percent contribution of enzyme to metabolism (CYP1A2): < 2%
